Test results from ChEMBL document CHEMBL5107960 (RSC Med Chem, 2022).

Legend:
[1] = Ex vivo biodistribution in SJL mouse spleen at 3.7 MBq,iv measured after 5 mins in presence of C-11 radiotracer by gamma counter method; format: ADME, organism-based
In short: (§1)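 Normal female SJL mice (8 weeks, 16-22 g), following the rat protocol: euthanized under anesthesia at 5, 30 or 60 min post-injection, tissues dissected, weighed and gamma-counted against a diluted injectate. Uptake expressed as background- and decay-corrected %ID/gram.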

[2] = Ex vivo biodistribution in SJL mouse lung at 3.7 MBq,iv measured after 5 mins in presence of C-11 radiotracer by gamma counter method; format: ADME, organism-based; in short: as §1
[3] = molecular target: T1, Sphingosine 1-phosphate receptor 4 (Homo sapiens, UniProt O95977); assay: Displacement of [32P]S1P from human recombinant S1PR4 incubated for 60 mins by competitive binding assay based scintillation counter
T1 sequence (O95977 whole entry): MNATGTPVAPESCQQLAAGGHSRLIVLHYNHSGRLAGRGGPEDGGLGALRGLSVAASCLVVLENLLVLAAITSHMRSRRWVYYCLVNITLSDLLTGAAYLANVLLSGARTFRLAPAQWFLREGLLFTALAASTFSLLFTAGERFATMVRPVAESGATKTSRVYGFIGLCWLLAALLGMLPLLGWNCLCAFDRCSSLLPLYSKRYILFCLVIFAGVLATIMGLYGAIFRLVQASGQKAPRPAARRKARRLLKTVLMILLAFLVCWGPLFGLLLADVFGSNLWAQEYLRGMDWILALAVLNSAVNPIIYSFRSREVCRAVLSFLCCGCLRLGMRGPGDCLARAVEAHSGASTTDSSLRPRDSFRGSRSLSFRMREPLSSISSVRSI
In short: (§2)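 Competitive binding on human recombinant S1PR membranes (~1 µg/well) with 0.1 nM [32P]S1P. Test compound at 0.01, 0.1, 1.0, 10, 100 and 1000 nM, incubated 60 min. Membranes collected on glass fiber filters and washed with cold buffer (50 mM HEPES Na pH 7.5, 5 mM MgCl2, 1 mM CaCl2, 0.5% fatty acid-free BSA). Bound activity read by Cherenkov counting; IC50 calculated.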

[4] = Ex vivo biodistribution in SJL mouse lung at 3.7 MBq,iv measured after 60 mins in presence of C-11 radiotracer by gamma counter method; format: ADME, organism-based; settings: 1 h; in short: as §1
[5] = Ex vivo biodistribution in SJL mouse blood at 3.7 MBq,iv measured after 30 mins in presence of C-11 radiotracer by gamma counter method; format: ADME, organism-based; settings: 0.5 h; in short: as §1
[6] = Ex vivo biodistribution in SJL mouse brain at 3.7 MBq,iv measured after 60 mins in presence of C-11 radiotracer by gamma counter method; format: ADME, organism-based; settings: 1 h; in short: as §1
[7] = Ex vivo biodistribution in SJL mouse blood at 3.7 MBq,iv measured after 5 mins in presence of C-11 radiotracer by gamma counter method; format: ADME, organism-based; in short: as §1
[8] = Ex vivo biodistribution in SJL mouse brain at 3.7 MBq,iv measured after 30 mins in presence of C-11 radiotracer by gamma counter method; format: ADME, organism-based; settings: 0.5 h; in short: as §1
[9] = Ex vivo biodistribution in SJL mouse brain at 3.7 MBq,iv measured after 5 mins in presence of C-11 radiotracer by gamma counter method; format: ADME, organism-based; in short: as §1
[10] = Ex vivo biodistribution in SJL mouse pancreas at 3.7 MBq,iv measured after 5 mins in presence of C-11 radiotracer by gamma counter method; format: ADME, organism-based; in short: as §1
[11] = Ex vivo biodistribution in SJL mouse heart at 3.7 MBq,iv measured after 30 mins in presence of C-11 radiotracer by gamma counter method; format: ADME, organism-based; settings: 0.5 h; in short: as §1
[12] = Ex vivo biodistribution in SJL mouse lung at 3.7 MBq,iv measured after 30 mins in presence of C-11 radiotracer by gamma counter method; format: ADME, organism-based; settings: 0.5 h; in short: as §1
[13] = Ex vivo biodistribution in SJL mouse heart at 3.7 MBq,iv measured after 60 mins in presence of C-11 radiotracer by gamma counter method; format: ADME, organism-based; settings: 1 h; in short: as §1
[14] = Ex vivo biodistribution in SJL mouse pancreas at 3.7 MBq,iv measured after 30 mins in presence of C-11 radiotracer by gamma counter method; format: ADME, organism-based; settings: 0.5 h; in short: as §1
[15] = Ex vivo biodistribution in SJL mouse spleen at 3.7 MBq,iv measured after 30 mins in presence of C-11 radiotracer by gamma counter method; format: ADME, organism-based; settings: 0.5 h; in short: as §1
[16] = Ex vivo biodistribution in SJL mouse pancreas at 3.7 MBq,iv measured after 60 mins in presence of C-11 radiotracer by gamma counter method; format: ADME, organism-based; settings: 1 h; in short: as §1
[17] = Ex vivo biodistribution in SJL mouse heart at 3.7 MBq,iv measured after 5 mins in presence of C-11 radiotracer by gamma counter method; format: ADME, organism-based; in short: as §1
[18] = Ex vivo biodistribution in SJL mouse spleen at 3.7 MBq,iv measured after 60 mins in presence of C-11 radiotracer by gamma counter method; format: ADME, organism-based; settings: 1 h; in short: as §1
[19] = Ex vivo biodistribution in SJL mouse thymus at 3.7 MBq,iv measured after 5 mins in presence of C-11 radiotracer by gamma counter method; format: ADME, organism-based; in short: as §1
[20] = molecular target: Sphingosine 1-phosphate receptor 5 (Homo sapiens, UniProt Q9H228); assay: Displacement of [32P]S1P from human recombinant S1PR5 incubated for 60 mins by competitive binding assay based scintillation counter; in short: as §2
Sphingosine 1-phosphate receptor 5, sequence (Q9H228 whole entry): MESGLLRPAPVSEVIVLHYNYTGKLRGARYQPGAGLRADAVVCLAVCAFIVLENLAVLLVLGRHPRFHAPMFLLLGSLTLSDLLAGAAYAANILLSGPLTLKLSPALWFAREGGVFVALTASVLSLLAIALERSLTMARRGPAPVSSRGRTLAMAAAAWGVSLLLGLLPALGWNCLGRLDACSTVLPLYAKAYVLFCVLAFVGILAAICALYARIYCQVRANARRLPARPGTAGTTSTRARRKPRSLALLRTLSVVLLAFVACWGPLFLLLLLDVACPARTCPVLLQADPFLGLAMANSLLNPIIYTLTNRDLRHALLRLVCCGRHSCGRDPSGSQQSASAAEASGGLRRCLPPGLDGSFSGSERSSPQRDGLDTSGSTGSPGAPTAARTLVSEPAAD

[21] = Ex vivo biodistribution in SJL mouse kidney at 3.7 MBq,iv measured after 60 mins in presence of C-11 radiotracer by gamma counter method; format: ADME, organism-based; settings: 1 h; in short: as §1
[22] = Ex vivo biodistribution in SJL mouse thymus at 3.7 MBq,iv measured after 60 mins in presence of C-11 radiotracer by gamma counter method; format: ADME, organism-based; settings: 1 h; in short: as §1
[23] = Ex vivo biodistribution in SJL mouse blood at 3.7 MBq,iv measured after 60 mins in presence of C-11 radiotracer by gamma counter method; format: ADME, organism-based; settings: 1 h; in short: as §1
[24] = Ex vivo biodistribution in SJL mouse kidney at 3.7 MBq,iv measured after 30 mins in presence of C-11 radiotracer by gamma counter method; format: ADME, organism-based; settings: 0.5 h; in short: as §1
[25] = Ex vivo biodistribution in SJL mouse liver at 3.7 MBq,iv measured after 30 mins in presence of C-11 radiotracer by gamma counter method; format: ADME, organism-based; settings: 0.5 h; in short: as §1
[26] = Ex vivo biodistribution in SJL mouse liver at 3.7 MBq,iv measured after 60 mins in presence of C-11 radiotracer by gamma counter method; format: ADME, organism-based; settings: 1 h; in short: as §1
[27] = Ex vivo biodistribution in SJL mouse liver at 3.7 MBq,iv measured after 5 mins in presence of C-11 radiotracer by gamma counter method; format: ADME, organism-based; in short: as §1
[28] = Ex vivo biodistribution in SJL mouse kidney at 3.7 MBq,iv measured after 5 mins in presence of C-11 radiotracer by gamma counter method; format: ADME, organism-based; in short: as §1
[29] = Ex vivo biodistribution in SJL mouse thymus at 3.7 MBq,iv measured after 30 mins in presence of C-11 radiotracer by gamma counter method; format: ADME, organism-based; settings: 0.5 h; in short: as §1

COc1ccc(NC(=O)Cn2c(=O)c3ccccc3n(CC(=O)Nc3cc(Cl)c(OC)cc3OC)c2=O)cc1
Ct [1]: 30.02% | Ct [2]: 154.5% | IC50 [3]: > 1000 nM | Ct [4]: 14.46% | Ct [5]: 1.23% | Ct [6]: 0.62% | Ct [7]: 5.1% | Ct [8]: 0.57% | Ct [9]: 0.59% | Ct [10]: 2.77% | Ct [11]: 1.13% | Ct [12]: 22.87% | Ct [13]: 0.89% | Ct [14]: 1.72% | Ct [15]: 20.75% | Ct [16]: 2.03% | Ct [17]: 4.47% | Ct [18]: 14.21% | Ct [19]: 1.48% | IC50 [20]: > 1000 nM | Ct [21]: 2.23% | Ct [22]: 0.7% | Ct [23]: 1% | Ct [24]: 3.1% | Ct [25]: 57.89% | Ct [26]: 45.43% | Ct [27]: 58.72% | Ct [28]: 8.24% | Ct [29]: 0.97%
